Assay results as given in ChEMBL document CHEMBL4715754, “Slowing down fat digestion and absorption by an oxadiazolone inhibitor targeting selectively gastric lipolysis” (2016).
Calls of active or inactive are those of the source. The rule behind the calls is not given here.

Columns and labels:
[1] = biological target: T1, Gastric triacylglycerol lipase (Canis lupus familiaris) (UniProt P80035); assay: Inhibition of recombinant dog gastric lipase at 4:1 molar excess compound concentration preincubated for 30 mins at 25 degreeC relative to control
T1 sequence (whole entry): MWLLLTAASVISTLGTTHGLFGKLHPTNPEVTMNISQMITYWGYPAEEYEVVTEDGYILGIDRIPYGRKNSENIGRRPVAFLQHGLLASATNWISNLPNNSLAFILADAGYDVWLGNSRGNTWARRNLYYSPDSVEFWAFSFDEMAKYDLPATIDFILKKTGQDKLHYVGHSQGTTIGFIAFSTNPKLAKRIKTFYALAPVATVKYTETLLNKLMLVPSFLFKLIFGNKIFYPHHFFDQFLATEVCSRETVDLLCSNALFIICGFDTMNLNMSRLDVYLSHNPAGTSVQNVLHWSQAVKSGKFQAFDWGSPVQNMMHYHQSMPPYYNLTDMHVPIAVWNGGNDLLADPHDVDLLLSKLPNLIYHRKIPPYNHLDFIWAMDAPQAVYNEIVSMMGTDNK

[2] = biological target: T2, Pancreatic triacylglycerol lipase (Homo sapiens) (UniProt P16233); assay: Inhibition of human pancreatic lipase at 400:1 molar excess compound concentration preincubated for 30 mins at 25 degreeC relative to control
T2 sequence (whole entry): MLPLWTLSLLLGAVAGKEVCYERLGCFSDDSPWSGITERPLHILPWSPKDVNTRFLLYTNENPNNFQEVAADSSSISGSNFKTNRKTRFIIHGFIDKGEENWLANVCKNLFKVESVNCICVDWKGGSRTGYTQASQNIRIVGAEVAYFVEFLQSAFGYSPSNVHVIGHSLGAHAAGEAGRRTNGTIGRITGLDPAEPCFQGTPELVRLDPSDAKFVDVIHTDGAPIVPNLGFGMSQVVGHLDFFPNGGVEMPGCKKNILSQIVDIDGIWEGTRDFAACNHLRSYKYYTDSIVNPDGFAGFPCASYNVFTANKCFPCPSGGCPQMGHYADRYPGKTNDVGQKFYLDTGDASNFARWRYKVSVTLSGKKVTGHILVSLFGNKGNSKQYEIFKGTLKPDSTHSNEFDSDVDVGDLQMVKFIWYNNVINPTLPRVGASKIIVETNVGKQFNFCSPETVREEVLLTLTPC
Method in brief: (§1)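 Pancreatic lipase from human pancreatic juice (54 µg/mL HPL stock) or porcine pancreatic extract (32 µg/mL PPL stock) was held in 10 mM MES pH 7.0, 150 mM NaCl. It was pre-incubated with inhibitor from DMSO stock for 30 min at 25 °C with 4 mM NaTDC at varied molar excess. Residual activity was read by pH-stat on tributyrin at 37 °C, pH 8.0, with 2 mM CaCl₂ and 4 mM NaTDC. x_I50 was taken from residual activity; DMSO-only controls were run.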

[3] = biological target: T3, Pancreatic triacylglycerol lipase (Sus scrofa) (UniProt P00591); assay: Inhibition of porcine pancreatic lipase at 400:1 molar excess compound concentration preincubated for 30 mins at 25 degreeC relative to control; method in brief: as §1
T3 sequence (whole entry): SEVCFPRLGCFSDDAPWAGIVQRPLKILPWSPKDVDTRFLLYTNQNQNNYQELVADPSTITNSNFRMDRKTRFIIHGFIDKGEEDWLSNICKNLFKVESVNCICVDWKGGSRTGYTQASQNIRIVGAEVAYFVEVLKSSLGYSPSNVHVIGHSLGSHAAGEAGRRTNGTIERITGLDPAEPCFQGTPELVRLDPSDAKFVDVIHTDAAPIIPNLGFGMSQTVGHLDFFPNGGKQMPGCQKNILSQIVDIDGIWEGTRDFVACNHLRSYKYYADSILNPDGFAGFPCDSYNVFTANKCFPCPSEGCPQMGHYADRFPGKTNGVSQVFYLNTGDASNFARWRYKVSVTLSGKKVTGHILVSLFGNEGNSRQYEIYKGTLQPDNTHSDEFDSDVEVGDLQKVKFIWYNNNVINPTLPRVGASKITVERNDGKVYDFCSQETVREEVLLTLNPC

[4] = biological target: T1, Gastric triacylglycerol lipase (Canis lupus familiaris); assay: Inhibition of recombinant dog gastric lipase preincubated for 30 mins at 25 degreeC
[5] = biological target: T4, Pancreatic lipase-related protein 2 (Cavia porcellus) (UniProt P81139); assay: Inhibition of recombinant guinea pig PL-RP2 expressed in Aspergillus oryzae at 4:1 molar excess compound concentration preincubated for 30 mins at 25 degreeC relative to control
T4 sequence (whole entry): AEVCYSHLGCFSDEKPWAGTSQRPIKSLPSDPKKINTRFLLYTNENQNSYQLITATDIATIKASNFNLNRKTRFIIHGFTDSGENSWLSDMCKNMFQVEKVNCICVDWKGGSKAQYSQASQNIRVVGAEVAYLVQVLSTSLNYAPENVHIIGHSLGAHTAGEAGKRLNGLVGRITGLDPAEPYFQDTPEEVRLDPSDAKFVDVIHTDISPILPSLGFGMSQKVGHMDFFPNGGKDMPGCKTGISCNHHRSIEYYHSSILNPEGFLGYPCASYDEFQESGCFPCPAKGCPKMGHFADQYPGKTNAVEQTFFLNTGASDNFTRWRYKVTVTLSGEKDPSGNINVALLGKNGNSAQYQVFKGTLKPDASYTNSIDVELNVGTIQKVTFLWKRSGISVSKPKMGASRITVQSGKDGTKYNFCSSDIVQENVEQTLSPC

[6] = biological target: T3, Pancreatic triacylglycerol lipase (Sus scrofa); assay: Inhibition of porcine pancreatic lipase preincubated for 30 mins at 25 degreeC; method in brief: as §1
[7] = biological target: T4, Pancreatic lipase-related protein 2 (Cavia porcellus); assay: Inhibition of recombinant guinea pig PL-RP2 expressed in Aspergillus oryzae preincubated for 30 mins at 25 degreeC
[8] = biological target: T2, Pancreatic triacylglycerol lipase (Homo sapiens); assay: Inhibition of human pancreatic lipase preincubated for 30 mins at 25 degreeC; method in brief: as §1
[9] = biological target: T1, Gastric triacylglycerol lipase (Canis lupus familiaris); assay: Inhibition of recombinant dog gastric lipase at 20:1 molar excess compound concentration preincubated for 30 mins at 25 degreeC relative to control
[10] = biological target: T4, Pancreatic lipase-related protein 2 (Cavia porcellus); assay: Inhibition of recombinant guinea pig PL-RP2 expressed in Aspergillus oryzae at 20:1 molar excess compound concentration preincubated for 30 mins at 25 degreeC relative to control
[11] = biological target: T2, Pancreatic triacylglycerol lipase (Homo sapiens); assay: Inhibition of human pancreatic lipase at 400:1 molar excess compound concentration preincubated for 120 mins at 25 degreeC
[12] = biological target: T3, Pancreatic triacylglycerol lipase (Sus scrofa); assay: Inhibition of porcine pancreatic lipase at 400:1 molar excess compound concentration preincubated for 120 mins at 25 degreeC

| Structure (SMILES) | inhibition [1] | inhibition [2] | inhibition [3] | XI50 [4] | inhibition [5] | XI50 [6] | XI50 [7] | XI50 [8] | inhibition [9] | inhibition [10] | inhibition [11] | inhibition [12] |
| --- | --- | --- | --- | --- | --- | --- | --- | --- | --- | --- | --- | --- |
| COCCOc1nn(-c2cccc(Oc3ccccc3)c2)c(=O)o1 | 18.1% | 20% | 15.5% | 11.8 molar excess | 60.3% | > 400 molar excess | 1.7 molar excess | > 400 molar excess | 69.1% | 67.8% | – | – |
| COc1nn(-c2ccccc2)c(=O)o1 | – | 25.6% | 90.6% | – | – | – | – | > 400 molar excess | – | – | – | – |
| CCCCC(CC)COc1nn(-c2cccc(Oc3ccccc3)c2)c(=O)o1 (stereo not drawn) | 21.6% | 22.4% | 18.9% | > 100 molar excess | 47.9% | > 400 molar excess | 2.8 molar excess | > 400 molar excess | 27.6% | 54.8% | – | – |
| COc1nn(-c2ccc(Oc3ccccc3)cc2)c(=O)o1 | – | 4% | – | – | – | > 400 molar excess | – | – | – | – | – | – |
| CCCCOc1nn(-c2cccc(Oc3ccccc3)c2)c(=O)o1 | 41.5% | 19.1% | 19.7% | 5.33 molar excess | 42.4% | > 400 molar excess | > 40 molar excess | > 400 molar excess | 77.5% | 43.8% | – | – |
| CCCCCCCCCCOc1nn(-c2cccc(Oc3ccccc3)c2)c(=O)o1 | 14.6% | 20.1% | 32.5% | > 100 molar excess | 56.4% | > 400 molar excess | 2.72 molar excess | > 400 molar excess | 37.7% | 57.4% | – | – |
| CC(C)COc1nn(-c2cccc(Oc3ccccc3)c2)c(=O)o1 | 35.2% | 21.2% | 20.6% | 5.51 molar excess | 73.6% | > 400 molar excess | 0.52 molar excess | > 400 molar excess | 69.6% | 76% | – | – |
| COc1nn(-c2cccc(Oc3ccccc3)c2)c(=O)o1 | – | 49.1% | – | – | – | – | – | – | – | – | inactive | inactive |
| CCCCCCCCOc1nn(-c2cccc(Oc3ccccc3)c2)c(=O)o1 | 53.9% | 25.7% | 19.9% | 3.99 molar excess | 62.3% | > 400 molar excess | 1.47 molar excess | > 400 molar excess | 70.5% | 63% | – | – |
| CCOc1nn(-c2cccc(Oc3ccccc3)c2)c(=O)o1 | 33.6% | 18.8% | 19% | 6.08 molar excess | 27.4% | > 400 molar excess | > 40 molar excess | > 400 molar excess | 83% | 27.7% | – | – |
| CCCCCCCCCCCCOc1nn(-c2cccc(Oc3ccccc3)c2)c(=O)o1 | 44.1% | 29.1% | 27.9% | 4.57 molar excess | 53.1% | > 400 molar excess | 1.17 molar excess | > 400 molar excess | 68.2% | 54.4% | – | – |
| CCCCCCOc1nn(-c2cccc(Oc3ccccc3)c2)c(=O)o1 | 43.5% | 17.1% | 27.2% | 4.92 molar excess | 90.7% | > 400 molar excess | 1.09 molar excess | > 400 molar excess | 65.9% | 91.3% | – | – |
